# Experimental data published in article PMC9042899 (RSC Advances, 2021).
# Target: CIAP (calf intestinal alkaline phosphatase) (Bos taurus, UniProt P19111)
# Assay: Alkaline phosphatase
# Format: biochemical
# Settings: Alkaline phosphatase IC50 ± SEM, CIAP, substrate p-NPP, pH 9.5, 37 °C; mean ± SEM; NA = No activity
# Sequence of CIAP (calf intestinal alkaline phosphatase) (P19111 20-506 limits assumed): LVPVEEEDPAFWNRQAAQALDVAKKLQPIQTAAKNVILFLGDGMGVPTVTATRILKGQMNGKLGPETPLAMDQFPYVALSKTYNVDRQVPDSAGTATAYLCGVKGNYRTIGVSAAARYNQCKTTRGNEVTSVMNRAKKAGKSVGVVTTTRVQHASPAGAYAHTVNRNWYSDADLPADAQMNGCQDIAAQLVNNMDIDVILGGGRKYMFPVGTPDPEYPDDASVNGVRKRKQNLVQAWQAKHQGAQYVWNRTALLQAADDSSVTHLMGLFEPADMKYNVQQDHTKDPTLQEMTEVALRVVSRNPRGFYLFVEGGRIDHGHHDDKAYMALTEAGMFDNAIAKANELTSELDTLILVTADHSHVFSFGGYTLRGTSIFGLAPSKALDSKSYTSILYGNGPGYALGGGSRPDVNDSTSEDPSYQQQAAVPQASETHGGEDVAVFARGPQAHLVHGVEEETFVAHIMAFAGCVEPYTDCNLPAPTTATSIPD
row,Structure (SMILES),IC50 [µM]
1,"Cc1ccc(C=C2Oc3cc(Cl)cc([N+](=O)[O-])c3C2=O)c(C)c1 [Compound 18, 6-Chloro-2-(2,4-dimethylbenzylidene)-4-nitrobenzofuran-3(2H)-one]",1.15 ± 0.043
2,"O=C(C=Cc1cccs1)c1cc(Cl)cc([N+](=O)[O-])c1O [Compound 9, 1-(5-Chloro-2-hydroxy-3-nitrophenyl)-3-(thiophen-2-yl)prop-2-en-1-one]",8.45 ± 0.245
3,"CN(C)c1ccc(C=CC(=O)c2cc(Cl)cc([N+](=O)[O-])c2O)cc1 [Compound 6, 1-(5-Chloro-2-hydroxy-3-nitrophenyl)-3-(4-(dimethylamino)phenyl)prop-2-en-1-one]",3.02 ± 0.087
4,"CCCOc1ccc(C=C2Oc3cc(Cl)cc([N+](=O)[O-])c3C2=O)cc1OC [Compound 21, 6-Chloro-2-(3-methoxy-4-propoxybenzylidene)-4-nitrobenzofuran-3(2H)-one]",2.33 ± 0.059
5,"COc1cc(C=CC(=O)c2cc(Cl)cc([N+](=O)[O-])c2O)ccc1OCc1ccccc1 [Compound 11, 3-(4-(Benzyloxy)-3-methoxyphenyl)-1-(5-chloro-2-hydroxy-3-nitrophenyl)prop-2-en-1-one]",9.56 ± 0.263
6,"O=C(C=Cc1ccc(Cl)cc1)c1cc(Br)cc(Br)c1O [Compound 2, 3-(4-Chlorophenyl)-1-(3,5-dibromo-2-hydroxyphenyl)prop-2-en-1-one]",6.23 ± 0.098
7,"O=C(C=Cc1ccco1)c1cc(Br)cc(Br)c1O [Compound 1, 1-(3,5-Dibromo-2-hydroxyphenyl)-3-(furan-2-yl)prop-2-en-1-one]",4.31 ± 0.154
8,"O=C1C(=Cc2ccc(Cl)cc2)Oc2cc(Br)cc(Br)c21 [Compound 12, 4,6-Dibromo-2-(4-chlorobenzylidene)benzofuran-3(2H)-one]",2.16 ± 0.048
9,"O=C(C=Cc1ccc(F)cc1)c1cc(Cl)cc([N+](=O)[O-])c1O [Compound 5, 1-(5-Chloro-2-hydroxy-3-nitrophenyl)-3-(4-fluorophenyl)prop-2-en-1-one]",7.55 ± 0.265
10,"Cc1ccc(C=CC(=O)c2cc(Cl)cc([N+](=O)[O-])c2O)c(C)c1 [Compound 8, 1-(5-Chloro-2-hydroxy-3-nitrophenyl)-3-(2,4-dimethylphenyl)prop-2-en-1-one]",12.6 ± 0.298
11,"O=C1C(=Cc2ccc(Cl)cc2)Oc2cc(Cl)cc([N+](=O)[O-])c21 [Compound 16, 6-Chloro-2-(4-chlorobenzylidene)-4-nitrobenzofuran-3(2H)-one]",2.13 ± 0.034
12,"CN(C)c1ccc(C=C2Oc3cc(Cl)cc([N+](=O)[O-])c3C2=O)cc1 [Compound 15, 6-Chloro-2-(4-(dimethylamino)benzylidene)-4-nitrobenzofuran-3(2H)-one]",2.15 ± 0.056
13,"COc1cc(C=C2Oc3cc(Cl)cc([N+](=O)[O-])c3C2=O)ccc1OCc1ccccc1 [Compound 22, 2-(4-(Benzyloxy)-3-methoxybenzylidene)-6-chloro-4-nitrobenzofuran-3(2H)-one]",5.54 ± 0.079
14,"CCCOc1ccc(C=CC(=O)c2cc(Cl)cc([N+](=O)[O-])c2O)cc1OC [Compound 10, 1-(5-Chloro-2-hydroxy-3-nitrophenyl)-3-(3-methoxy-4-propoxyphenyl)prop-2-en-1-one]",6.97 ± 0.097
15,"O=C1C(=Cc2ccco2)Oc2cc(Br)cc(Br)c21 [Compound 14, 4,6-Dibromo-2-(furan-2-ylmethylene)benzofuran-3(2H)-one]",4.66 ± 0.051
16,"O=C1C(=Cc2cccs2)Oc2cc(Cl)cc([N+](=O)[O-])c21 [Compound 19, 6-Chloro-4-nitro-2-(thiophen-2-ylmethylene)benzofuran-3(2H)-one]",5.88 ± 0.083
17,"O=C1C(=Cc2ccc(F)cc2)Oc2cc(Cl)cc([N+](=O)[O-])c21 [Compound 17, 6-Chloro-2-(4-fluorobenzylidene)-4-nitrobenzofuran-3(2H)-one]",4.88 ± 0.086
18,"COc1ccc(C=CC(=O)c2cc(Cl)cc([N+](=O)[O-])c2O)cc1 [Compound 4, 1-(5-Chloro-2-hydroxy-3-nitrophenyl)-3-(4-methoxyphenyl)prop-2-en-1-one]",3.14 ± 0.176
19,"O=C1C(=Cc2ccc(C(F)(F)F)cc2)Oc2cc(Br)cc(Br)c21 [Compound 13, 4,6-Dibromo-2-(4-(trifluoromethyl)benzylidene)benzofuran-3(2H)-one]",5.79 ± 0.081
20,"COc1ccc(C=C2Oc3cc(Cl)cc([N+](=O)[O-])c3C2=O)cc1 [Compound 20, 6-Chloro-2-(4-methoxybenzylidene)-4-nitrobenzofuran-3(2H)-one]",1.05 ± 0.029

# Same assay, conditions: ratio of IC50 values vs standard KH2PO4
row,Structure (SMILES),fold higher inhibition compared to KH2PO4 [fold]
1,"COc1ccc(C=C2Oc3cc(Cl)cc([N+](=O)[O-])c3C2=O)cc1 [Compound 20, 6-Chloro-2-(4-methoxybenzylidene)-4-nitrobenzofuran-3(2H)-one]",~2.6

# Tested on: alkaline phosphatase
# Assay: Enzyme inhibition kinetic study
# Format: biochemical
# Settings: inhibitor 0.00, 1.15, 2.30, 4.60 and 9.20 μM; substrate p-NPP
# In short: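 Enzyme, buffer and pre-incubation were as in the AP inhibition assay. p-NPP was used at 10, 5, 2.5, […] and 0.625 mM. Maximum initial velocities came from the linear part of absorbance over up to 10 min. Inhibition type was assigned from Lineweaver–Burk plots of 1/V vs. 1/[S].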
row,Structure (SMILES),type of enzyme inhibition (Lineweaver–Burk plot)
1,"COc1ccc(C=C2Oc3cc(Cl)cc([N+](=O)[O-])c3C2=O)cc1 [Compound 20, 6-Chloro-2-(4-methoxybenzylidene)-4-nitrobenzofuran-3(2H)-one]",non-competitive

# Target: AP
# Assay: not given
# Settings: traditional AP inhibitors; ref 34g; cited from earlier work
row,Structure (SMILES),Ki [µM]
1,Cn1c(=O)c2[nH]cnc2n(C)c1=O [theophylline],82
2,c1ccc([C@H]2CN3CCSC3=N2)cc1 [levamisole],16
